# PMC3152616 (Peptides, 2011)
# Read-outs that look alike come from different tables or passages of the source. Marks after values point to notes of the source that are not given here. Numbered stars: 1 amine (or outer) side, 2 acyl side, 3 side chain; on linkers, the order of the positions; unused ones are H or OH. Square brackets hold non-standard residues; d marks the D form. Peptide text beside a SMILES is read from it. * marks the point of attachment. dProψ(CH2NH)PheNH2 = NC(=O)[C@H](Cc1ccccc1)NC[C@H]1CCCN1*; X1 = O=C(C[C@@H](N[*:1])c1ccc(Cl)cc1)[*:2]; Hydrocinnamoyl = O=C(CCc1ccccc1)*; NHPhenethyl = c1ccc(CCN*)cc1; Nle = CCCC[C@H](N)C(=O)O; PhAc = O=C(Cc1ccccc1)*
# Columns and labels:
# BRS-3 [1] = target: T1, BRS-3 (Homo sapiens, UniProt P32247); conditions: cited from earlier work
# T1 sequence (P32247 1-399): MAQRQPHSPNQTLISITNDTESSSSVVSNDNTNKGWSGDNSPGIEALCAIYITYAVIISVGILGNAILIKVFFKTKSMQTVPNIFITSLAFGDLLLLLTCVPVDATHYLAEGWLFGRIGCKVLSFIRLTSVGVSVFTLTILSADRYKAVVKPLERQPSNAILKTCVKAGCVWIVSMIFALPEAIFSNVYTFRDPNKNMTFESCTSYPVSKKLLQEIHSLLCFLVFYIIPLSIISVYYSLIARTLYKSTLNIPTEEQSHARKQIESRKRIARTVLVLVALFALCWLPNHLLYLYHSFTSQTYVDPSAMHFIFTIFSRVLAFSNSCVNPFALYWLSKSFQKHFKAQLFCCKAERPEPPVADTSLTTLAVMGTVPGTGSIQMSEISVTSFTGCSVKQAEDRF
# [2] = test system: ERK tyrosine phosphorylation; experiment: ERK tyrosine phosphorylation; format: cell-based, human; conditions: concentration not given
# [3] = test system: EGFR tyrosine phosphorylation; experiment: EGFR tyrosine phosphorylation; format: cell-based, human
# NCI-H1299-BRS-3 cells = experiment: Clonogenic assay; format: cell-based, human; conditions: for Effect on NCI-H1299-BRS-3 cellular proliferation: unpublished; for Colony number: addition 10 nM, mean ± S.D., no addition 40 ± 6
# BB2R = conditions: cited from earlier work
# BB1R = conditions: read-out: IC50, binding to BB1R; transfected Balb 3T3 cells; cited from earlier work
# BRS-3 [4] = target: T1, BRS-3; experiment: Inhibition of specific 125I-BA1 binding to NCI-H1299-BRS-3 cells
# Balb/3T3-BRS-3 cells = experiment: MTT proliferation assay; format: cell-based
# Balb/3T3 cells = experiment: MTT proliferation assay, control cells; format: cell-based; conditions: 30 μg/ml, 16 hours, mean ± S.E.
# How it was run: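 Parental Balb/3T3 cells lacking BRS-3 were maintained in DMEM with 10% FBS. They were seeded at 10⁴/well in serum-free SIT medium (RPMI-1640 with selenite, insulin and transferrin) and exposed for 16 h to test compound at 10 nM or 30 μg/ml. MTT was then added for 3 h, formazan was dissolved in DMSO, and OD was read at 570 nm. Growth is given as % of control, mean ± S.E.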
# [5] = concentration not given, data not shown / unpublished
# [6] = read-out: IC50, binding to BRS-3, transfected Balb 3T3 cells
# [7] = read-out: IC50, binding to BB2R, transfected Balb 3T3 cells
molecule,measurement,setting,value
C[C@H](NC(=O)Cc1ccccc1)C(=O)N[C@H](Cc1c[nH]c2ccccc12)C(=O)NCCc1ccccc1 [16a] (PhAc-Ala-[dW]-NHPhenethyl),IC50,"BRS-3 [1]; read-out: IC50, binding to human BRS-3",3160 nM
COc1cc2ncnc(Nc3cccc(Cl)c3)c2cc1OC [AG1478],Inhibition of BA1-induced ERK tyrosine phosphorylation,[2],blocked
same,Inhibition of the increase in EGFR tyrosine phosphorylation caused by BA1,[3]; [5],blocked
"CCCC[C@H](NC(=O)[C@H](Cc1ccccc1)NC(=O)[C@H](Cc1c[nH]cn1)NC(=O)C[C@@H](NC(=O)[C@@H](NC(=O)[C@H](C)NC(=O)[C@H](Cc1c[nH]c2ccccc12)NC(=O)[C@H](CCC(N)=O)NC(=O)[C@H](N)Cc1ccc(O)cc1)C(C)C)c1ccc(Cl)cc1)C(N)=O [BA3, (DTyr^6, R-Apa^11,4-Cl,Phe^13, Nle^14)bombesin^6-14] (H-[dY]QWAV[X1]HF[Nle]-NH2; N-terminus and C-terminus assumed)",Selectivity for hBRS-3 over hNMBR or hGRPR,BRS-3 [1],over 60 fold
same,EGFR tyrosine phosphorylation (transactivation),"[3]; 100 nM, NCI-H1299-BRS-3 cells",increased
CC(C)[C@H](NC(=O)[C@H](C)NC(=O)[C@H](Cc1c[nH]c2ccccc12)NC(=O)[C@H](Cc1c[nH]cn1)NC(=O)CCc1ccccc1)C(=O)N[C@H](C)C(=O)N[C@@H](Cc1c[nH]cn1)C(=O)N1CCC[C@@H]1CN[C@@H](Cc1ccccc1)C(N)=O [BW2258U89] (Hydrocinnamoyl-HWAV[dA]H-{dProψ(CH2NH)PheNH2}; N-terminus and C-terminus assumed),Effect on NCI-H1299-BRS-3 cellular proliferation,NCI-H1299-BRS-3 cells,little effect
same,IC50,BRS-3 [1]; [6],6820 nM
same,IC50,BB2R; [7],0.2 nM
same,IC50,BB1R,4900 nM
same,Inhibition of BA1-induced ERK tyrosine phosphorylation,[2],not inhibited
"c1ccc2c(c1)[I+]c1ccccc1-2 [DPI, diphenylene iodonium]",Inhibition of the increase in EGFR tyrosine phosphorylation caused by BA1,"[3]; 15 μM, 100 nM BA1",inhibited
CNC(=O)[C@H](Cc1c[nH]c2ccccc12)NC(=O)[C@@H](CC(=O)NO)CC(C)C [GM6001],Inhibition of the increase in EGFR tyrosine phosphorylation caused by BA1,"[3]; 10 μM, 100 nM BA1",inhibited
"CSCC[C@H](NC(=O)[C@H](CC(C)C)NC(=O)[C@H](Cc1c[nH]cn1)NC(=O)CNC(=O)[C@@H](NC(=O)[C@H](C)NC(=O)[C@H](Cc1c[nH]c2ccccc12)NC(=O)[C@H](Cc1c[nH]cn1)NC(=O)[C@H](CC(N)=O)NC(=O)CNC(=O)[C@H](CCCNC(=N)N)NC(=O)[C@@H]1CCCN1C(=O)[C@H](Cc1ccc(O)cc1)NC(=O)[C@H](CCSC)NC(=O)[C@H](CCCCN)NC(=O)[C@@H](NC(=O)[C@H](CC(C)C)NC(=O)[C@@H](NC(=O)[C@@H](NC(=O)CNC(=O)CNC(=O)CNC(=O)[C@H](C)NC(=O)[C@@H]1CCCN1C(=O)[C@H](CC(C)C)NC(=O)[C@@H]1CCCN1C(=O)[C@@H](N)C(C)C)[C@@H](C)O)C(C)C)[C@@H](C)O)C(C)C)C(N)=O [GRP, gastrin releasing peptide]",Colony number,NCI-H1299-BRS-3 cells,41 ± 5^aa
"COc1cc2ncnc(Nc3ccc(F)c(Cl)c3)c2cc1OCCCN1CCOCC1 [Gefitinib, gefitinib]",Effect on colony number,"NCI-H1299-BRS-3 cells; gefitinib dose-response, exogenous BA1 not added, Fig. 1B",reduced colony number in a dose-dependent manner
same,IC50,BRS-3 [4],> 2000 nM
same,% Growth Balb/3T3-BRS-3,"Balb/3T3-BRS-3 cells; 30 μg/ml, 16 hours, MTT, mean ± S.E.",41 ± 6 %
same,% Growth Balb/3T3,Balb/3T3 cells,31 ± 4 %
CC(=O)N[C@@H](CS)C(=O)O [N-acetylcysteine],Inhibition of the increase in EGFR tyrosine phosphorylation caused by BA1,"[3]; 5 mM, 100 nM BA1",reversed
"CSCC[C@H](NC(=O)[C@H](Cc1ccccc1)NC(=O)[C@H](Cc1c[nH]cn1)NC(=O)CNC(=O)[C@@H](NC(=O)[C@H](C)NC(=O)[C@H](Cc1c[nH]c2ccccc12)NC(=O)[C@H](CC(C)C)NC(=O)[C@H](CC(N)=O)NC(=O)CN)[C@@H](C)O)C(N)=O [NMB, neuromedin B]",Colony number,NCI-H1299-BRS-3 cells,46 ± 5^a
same,IC50,BRS-3 [4],> 2000 nM
COc1cccc(-c2cc(=O)c3ccccc3o2)c1N [PD98059],Inhibition of BA1-induced ERK tyrosine phosphorylation,[2],reversed
same,Effect on growth,"Balb/3T3-BRS-3 cells; 10 μM, all cells tested, preliminary unpublished data",little effect
same,Inhibition of the increase in EGFR tyrosine phosphorylation caused by BA1,[3]; [5],no effect
C[C@@](Cc1c[nH]c2ccccc12)(NC(=O)Nc1ccc([N+](=O)[O-])cc1)C(=O)NCC1(c2ccccn2)CCCCC1 [PD168368],Effect on NCI-H1299-BRS-3 cellular proliferation,NCI-H1299-BRS-3 cells,little effect
same,IC50,BRS-3 [1]; [6],> 10000 nM
same,IC50,BB2R; [7],213 nM
same,IC50,BB1R,0.5 nM
same,Inhibition of BA1-induced ERK tyrosine phosphorylation,[2],not inhibited
same,IC50,"BRS-3 [4]; read-out: IC50, inhibition of specific 125I-BA1 binding, NCI-H1299-BRS-3 cells, 37°C, mean ± S.E. of 4 determinations",> 2000 nM
CC(C)(C)n1nc(-c2ccc(Cl)cc2)c2c(N)ncnc21 [PP2],Inhibition of the increase in EGFR tyrosine phosphorylation caused by BA1,"[3]; 10 μM, 100 nM BA1",inhibited
O=S(=O)(O)c1cc(O)c(O)c(S(=O)(=O)O)c1 [Tiron],Inhibition of the increase in EGFR tyrosine phosphorylation caused by BA1,"[3]; 5 mM, 100 nM BA1",reversed
Ac-Phe-Trp-Ala-His(γBzl)-Nip-Gly-Arg-NH2,IC50,"BB2R; read-out: IC50, BB2R, ref 2, 28",> 10000 nM
same,IC50,"BB2R; read-out: IC50, BB2R, ref 26, 27",2800 nM
